Here are results for 167 variants from the RNAGym collection of RNA variant scans (doi:10.1126/science.aae0568).

B1: tRNA (parent)
chain: GUUCCGUUGGCGUAAUGGUAACGCGUCUCCCUCCUAAGGAGAAGACUGCGGGUUCGAGUCCCGUACGGAACG

Variants at the floor of the assay were thinned out.

Variants of B1 are the subject of the series. The experiment in a line: yeast fitness relative to wild type (ratio to wild type); higher = fitter; tRNA-Arg(CCU), competitive growth, 37 C, YPD. In short, it runs like this: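 Variants of the tRNA-Arg(CCU) gene, chemically synthesised with a 3% per-site mutation rate at 69 sites, were placed at the native genomic locus in Saccharomyces cerevisiae. The pooled strains were competed in YPD at 37°C for 24 hours in six parallel replicates. Gene amplicons from the start population and from each end population were read by 100-nucleotide paired-end sequencing. Darwinian fitness relative to wild type came from changes in genotype frequencies; genotypes needed ≥ 100 starting reads, and estimates < 0.5 were set to 0.5.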
C5U A40G: the yeast fitness stood at 1.01.

Take G25A C31U C55G C61U C62A: the yeast fitness amounted to 0.598.

As for G17A A20C C49G, the yeast fitness was no more than 0.5.

Consider U2C C4U C34A A65C C66G, for which the yeast fitness was 0.583.

For G6C C22U C24G C27U C29A C30U C31G C49U C66U G67A, the yeast fitness is no more than 0.5.

Consider A21C U35A G50C A69C, for which the yeast fitness is no more than 0.5.

With G18C U19G A20G C33A U35C, the yeast fitness is no more than 0.5.

C11A A37U U54C: the yeast fitness was 0.678.

In the case of C27U A43C G68U, the yeast fitness was 0.612.

With G10A U19A G44C C49U G67C, the yeast fitness was no more than 0.5.

Take A15U G25C U59A: the yeast fitness was no more than 0.5.

U16C C22U: the yeast fitness turned out to be 0.741.

On to C5A A42C G63A, for which the yeast fitness is no more than 0.5.

On to A21C C49A, for which the yeast fitness worked out at 0.742.

As for U7A C55U A65G, the yeast fitness was no more than 0.5.

On to U2C C30G C31G C46G U54A, for which the yeast fitness was no more than 0.5.

As for C5U A57C, the yeast fitness turned out to be 0.659.

Regarding C24A A45U, the yeast fitness is 0.57.

As for U13A U28C A69C, the yeast fitness was found to be 0.76.

A20G A45U: the yeast fitness worked out at 1.04.

For the variant A20G A45C, the yeast fitness was found to be 0.866.

Regarding A37U A40C A42G, the yeast fitness was no more than 0.5.

On to U19C C30G G51C, for which the yeast fitness was no more than 0.5.

Regarding C27G G39C A69U, the yeast fitness amounted to 0.566.

Turning to A20C A40U C61A G68A, the yeast fitness is 0.574.

In the case of C27U C33G C55G C61U, the yeast fitness was found to be 0.539.

Consider U2G G9C G12A A20G A42C C46G C49U A69C, for which the yeast fitness is no more than 0.5.

Consider U2C G23C C29A C49G A57U, for which the yeast fitness was no more than 0.5.

Turning to C11A G25C C29U C62A, the yeast fitness was no more than 0.5.

For U7G C55A, the yeast fitness came to 0.665.

Regarding C5A A57G, the yeast fitness worked out at 0.767.

Turning to U8A A21U C27G C30A, the yeast fitness was no more than 0.5.

Turning to C27U G63C, the yeast fitness amounted to 0.715.

Consider G41A A43U G63A, for which the yeast fitness is no more than 0.5.

As for U28A A43U U53A, the yeast fitness is no more than 0.5.

For G17C G25C C61U, the yeast fitness was no more than 0.5.

Consider G51A C55G G68C, for which the yeast fitness is no more than 0.5.

With G9C C60U, the yeast fitness came out at 0.618.

As for G23A C24G C29U G41A, the yeast fitness was no more than 0.5.

For C11U C29A, the yeast fitness amounted to 0.824.

On to G17U C24A C31U, for which the yeast fitness is no more than 0.5.

For A14U G68C A70G, the yeast fitness was no more than 0.5.

Turning to U2C G10A, the yeast fitness came to 0.803.

Consider U7A C31G G63A, for which the yeast fitness was no more than 0.5.

Take U8C A21U C24U U32A C55G: the yeast fitness is no more than 0.5.

In the case of U2A U16C C30A C61G, the yeast fitness was no more than 0.5.

Regarding U13C C66A, the yeast fitness was 0.556.

For A45C C46U G67C, the yeast fitness is 0.584.

As to C27G A42C C55A, the yeast fitness was 0.682.

As to C4G G12A G68U, the yeast fitness was no more than 0.5.

For the variant U13A C34U, the yeast fitness was 0.58.

U19G C55G: the yeast fitness is 0.651.

Take C27A G50C: the yeast fitness was 0.721.

For the variant G17A C31U C49G A69U, the yeast fitness is no more than 0.5.

As for U16G C31G G63C A65U, the yeast fitness was no more than 0.5.

Turning to A15C G17C C31A U32C G44C, the yeast fitness was no more than 0.5.

As for G9A C24G U28C A57C, the yeast fitness was no more than 0.5.

Take U2G A15C A36C A69U A70G: the yeast fitness was no more than 0.5.

On to U7A G9C G17C G48A C60U, for which the yeast fitness was no more than 0.5.

As for A40G C46A G67A, the yeast fitness was 0.563.

For U3C G9A C11U, the yeast fitness was found to be 0.808.

With U28C C33A A42C A45U, the yeast fitness is no more than 0.5.

In the case of G10A A20G C46U G50U C55U, the yeast fitness is no more than 0.5.

As for U7A G10C C22U C27G G50U C66U, the yeast fitness is no more than 0.5.

For G56A A65G, the yeast fitness is 1.01.

C22A G25C A40C: the yeast fitness came out at 0.59.

On to G41A U53A C61A G68C, for which the yeast fitness is 0.584.

Consider C30A C31U A45C C49U C55G, for which the yeast fitness is no more than 0.5.

On to C4A G12C U13G C30U G58C, for which the yeast fitness is no more than 0.5.

Consider G10A A15U A21C G25C C62A, for which the yeast fitness is no more than 0.5.

Take C29A G58A: the yeast fitness stood at 0.653.

As to U3C A43U A45G G63A, the yeast fitness is no more than 0.5.

With C24A A43U G48A, the yeast fitness is no more than 0.5.

As to A14C C49G G63A, the yeast fitness came out at 0.593.

As for U16G A36G A45G, the yeast fitness amounted to 0.745.

As to U13C C24G C61A, the yeast fitness was 0.54.

As for G52A G58C A70G, the yeast fitness was no more than 0.5.

Regarding U7G G23A A36U G39C, the yeast fitness is no more than 0.5.

On to U8C C34U C55A C62U, for which the yeast fitness stood at 0.619.

As for G12A A37C A45C G52C A70U, the yeast fitness was no more than 0.5.

C24A G58A A70G: the yeast fitness is 0.574.

Consider A15U C24G G44C G58C G68U, for which the yeast fitness is no more than 0.5.

In the case of U2A U64A A70U, the yeast fitness amounted to 1.06.

For U32C G44A A69U, the yeast fitness was determined as 1.05.

C27U C29A: the yeast fitness came out at 0.737.

As to G17C G18C G39A A57C, the yeast fitness is no more than 0.5.

Turning to A21C G23U U59G, the yeast fitness was no more than 0.5.

Turning to U26C U32A C34U G38C G51A A57C, the yeast fitness came out at 0.653.

For the variant C33G G48A U64A, the yeast fitness stood at 0.613.

For the variant G39A C55A G56A G67C, the yeast fitness is no more than 0.5.

For the variant A42C C49A, the yeast fitness was 0.62.

For G18C U64A, the yeast fitness turned out to be 0.593.

For the variant A14C G18A C29G A42C, the yeast fitness was no more than 0.5.

Turning to U26C A70U, the yeast fitness is 0.926.

Consider U7C U47C U64G G68C, for which the yeast fitness is no more than 0.5.

With U19A U32C, the yeast fitness was 0.848.

For A15C A70U, the yeast fitness worked out at 0.872.

In the case of A36C U47A G48C U54G A65C G67A, the yeast fitness is no more than 0.5.

Consider U2C C4U G48A, for which the yeast fitness worked out at 0.538.

A21U G23C C24U: the yeast fitness was found to be 0.658.

Consider C31U C34A A40G U59A, for which the yeast fitness worked out at 0.566.

Turning to U3G A15U, the yeast fitness turned out to be 0.633.

In the case of G9A A40C G48C A57G, the yeast fitness was no more than 0.5.

Turning to U47A G48C G67C, the yeast fitness came to 0.538.

With C27U G58C A69C, the yeast fitness was found to be 1.05.

With A15U C62G, the yeast fitness worked out at 0.646.

U3C A20G C24U G38A G58C: the yeast fitness was no more than 0.5.

On to U2A A20G C55G, for which the yeast fitness is 0.537.

Consider A36C G38A U54C G58A, for which the yeast fitness is no more than 0.5.

U3G G12C A70C: the yeast fitness was 0.545.

For A20U A69U, the yeast fitness turned out to be 1.05.

For the variant A14U U26C A42U C60G, the yeast fitness is no more than 0.5.

As to U16A G48A C61U, the yeast fitness came to 0.706.

For U2A C66U G67A, the yeast fitness stood at 0.601.

Turning to U3A C4A U8C C29G A37C A70C, the yeast fitness is no more than 0.5.

Turning to C4G C24G C30U C46G, the yeast fitness is no more than 0.5.

For the variant C5U, the yeast fitness worked out at 0.987.

As for C30A G68A A69C, the yeast fitness was found to be 0.629.

As to C11G C29G C31G A37U, the yeast fitness was 0.674.

With C27U G58C U64C, the yeast fitness was determined as 0.73.

Take A21C C30G A45G C66A: the yeast fitness is no more than 0.5.

As to C11U C49U A65C, the yeast fitness came out at 0.727.

Turning to A43U U64G, the yeast fitness was 0.7.

As to G17C A20G G51A, the yeast fitness was no more than 0.5.

For the variant U2C A14C C46A, the yeast fitness is no more than 0.5.

For C31U C33A, the yeast fitness stood at 0.585.

Take C5G A20U G25A G41A C55G U64G: the yeast fitness is 0.534.

As to C22U G50C, the yeast fitness amounted to 0.818.

For the variant U8G G38C G67U, the yeast fitness is 0.529.

Turning to C4U G63A C66U, the yeast fitness was found to be 0.792.

Turning to C22A U54C, the yeast fitness was determined as 0.917.

For U7C C31G C34U A57U, the yeast fitness was no more than 0.5.

Regarding C4U G12A C24A G67C, the yeast fitness was no more than 0.5.

Turning to G18C C31U C46U, the yeast fitness was no more than 0.5.

Consider C5A C22A, for which the yeast fitness stood at 0.831.

Turning to G23C U28A G39A G48A C61G C66G, the yeast fitness was no more than 0.5.

Consider A14G A21C C33A A43U C62U, for which the yeast fitness is 0.558.

As to G9C A36C C61A, the yeast fitness turned out to be 0.616.

For U3C A20U G52C, the yeast fitness is no more than 0.5.

Consider C34G C62U, for which the yeast fitness worked out at 0.639.

As to U2A G25A A40C A65C, the yeast fitness was no more than 0.5.

In the case of C49A A65G, the yeast fitness worked out at 0.625.

Take A37U C46G U54C C61A: the yeast fitness was found to be 0.543.

As for C11U G12A C24U U47C, the yeast fitness was no more than 0.5.

As for G48A G52A G67A, the yeast fitness was determined as 0.648.

As to C5U A45C, the yeast fitness came out at 1.06.

For the variant C29U C31G C34G A37C C46A G50A A57U C66U, the yeast fitness is no more than 0.5.

On to A40U A45U G63A, for which the yeast fitness worked out at 0.689.

As to U13C A42U, the yeast fitness came to 0.923.

As to U3C C24G, the yeast fitness was 0.642.

Regarding U32C A43C C55A A57C, the yeast fitness was no more than 0.5.

Consider C11U C49A, for which the yeast fitness is 0.724.

For the variant A21U A57G, the yeast fitness came to 0.882.

With C30A C46U G52C, the yeast fitness is 0.568.

For the variant C4U U26C A36C U64A A70C, the yeast fitness was no more than 0.5.

Regarding C5U C30U A37G, the yeast fitness is 0.64.

In the case of A21C A37U, the yeast fitness was 0.646.

As for U13C A20C G48C A57G, the yeast fitness is no more than 0.5.

As to C4U G39C G48C, the yeast fitness was determined as 0.537.

Consider C31A C61G, for which the yeast fitness amounted to 0.812.

For U7G C49A C61U G67C, the yeast fitness was no more than 0.5.

Take G9A C11G C33U A36G C55G: the yeast fitness is no more than 0.5.

Take U16G C24U C49G G63C: the yeast fitness was no more than 0.5.

On to A37U C61A, for which the yeast fitness was no more than 0.5.

For U7G C30A C55A, the yeast fitness was no more than 0.5.

As for G48C G68A, the yeast fitness was found to be 0.846.

Take U7C C24G A45G: the yeast fitness was no more than 0.5.
